The nature of series [1]: folding enthalpy; higher = less favourable; fluorescence melt of hairpins on a sequencing array, two-state fit. The settings on record: sodium 0.088 M. The method, boiled down: (§1)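 Library hairpins on a sequenced MiSeq flow cell carried annealed Cy3 and quencher oligos, and their Cy3 fluorescence was imaged in 50 mM Na-HEPES pH 8.0 with 25 mM NaCl, in 2.5 °C steps up to 60 °C. Signals were normalised to Cy3 before quenching and to control constructs. Melting temperature and folding enthalpy were obtained from bootstrapped two-state fits, combined by inverse-variance weighting across four replicates, and the fitted temperatures were then raised by 9.35 °C to match UV melts.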

The nature of series [2]: melting temperature; fluorescence melt of hairpins on a sequencing array, two-state fit, raised by 9.35 °C to match UV melts. As to conditions: sodium 0.088 M. Put shortly: as §1

Consider 73 sequences from the array DNA melting data of Ke et al. (doi:10.1101/2024.01.08.574731).

As for GGTATAGGAAACTATATC (.(((((....))))).), the folding enthalpy in series [1] was -17.1 kcal/mol. Also, the Tm in series [2] worked out at 31.2 °C.
As for GGTATAGGAAACTATGCC ((.((((....)))).)), the folding enthalpy in series [1] was -33.1 kcal/mol. Also, the Tm in series [2] is 43.2 °C.
For GGTATCGAAAGATAAACC ((((((....)))..))), in that order: -18.4 kcal/mol and 30.4 °C.
Take GGTATCGAAAGATCGACC ((((((....)))..))): the folding enthalpy in series [1] was -16.9 kcal/mol. Moreover, the Tm in series [2] was 27.8 °C.
With GGTATCGAAAGATGTACC ((((((....)))..))), in series [1], the folding enthalpy was -23.2 kcal/mol. Further, the Tm in series [2] is 32.5 °C.
In the case of GGTATCTCGAAAGAGACC (((..(((....)))))), the folding enthalpy in series [1] is -21.1 kcal/mol. For the same sequence, the Tm in series [2] is 35.2 °C.
The corresponding values for GGTATGGAAACATACC ((((((....)))))) are -41.9 kcal/mol and 53.4 °C.
The corresponding values for GGTATGGGAAACCATACC (((((((....))))))) are -45.3 kcal/mol and 58 °C.
For the sequence GGTATGGGAAACTATACC (((((.(....).))))), the folding enthalpy in series [1] is -26.6 kcal/mol. The Tm in series [2] was determined as 41.4 °C.
The corresponding values for GGTATGTCGAAAGACACC (((..(((....)))))) are -12.1 kcal/mol and 34.8 °C.
The corresponding values for GGTATTCGAAAGAAGACC (((.(((....))).))) are -43.2 kcal/mol and 50.8 °C.
The corresponding values for GGTCAACGAAAGTTCACC (((.(((....))).))) are -22.3 kcal/mol and 35.1 °C.
As for GGTCAAGAAATTGACC ((((((....)))))), the folding enthalpy in series [1] was -41.4 kcal/mol. The Tm in series [2] is 52.7 °C.
For GGTCAAGGAAACTCGACC ((((.((....)).)))), in that order: -26.6 kcal/mol and 40.8 °C.
The corresponding values for GGTCAAGGAAACTTGACC (((((((....))))))) are -43 kcal/mol and 63.5 °C.
The corresponding values for GGTCAATCGAAAGATACC (((..(((....)))))) are -13.3 kcal/mol and 26.9 °C.
Regarding GGTCACCGAAAGGTCACC (((.(((....))).))), in series [1], the folding enthalpy was -25.6 kcal/mol. Also, the Tm in series [2] stood at 43.9 °C.
The corresponding values for GGTCACGAAAGTGATACC ((((((....)))..))) are -11.7 kcal/mol and 44.7 °C.
The corresponding values for GGTCACGAAAGTGGCACC ((((((....)))..))) are -11.7 kcal/mol and 47.6 °C.
For GGTCACGAAAGTGGGACC ((((((....)))..))), in that order: -23.4 kcal/mol and 48 °C.
For the sequence GGTCACGGAAACGTGGTC (..((((....))))..), the folding enthalpy in series [1] was -16.8 kcal/mol. In addition, the Tm in series [2] came to 39.6 °C.
For GGTCAGGGAAACCTGACC (((((((....))))))), in that order: -36.6 kcal/mol and 67.2 °C.
Regarding GGTCATGAAAATGACC ((((((....)))))), the folding enthalpy in series [1] was -38 kcal/mol. Further, the Tm in series [2] was determined as 59.5 °C.
With GGTCATGCGAAAGCAACC (((..(((....)))))), the folding enthalpy in series [1] was -8.01 kcal/mol. In addition, the Tm in series [2] worked out at 27 °C.
The corresponding values for GGTCCACGAAAGTGACC (((.(((....)))))) are -24.4 kcal/mol and 52.5 °C.
The corresponding values for GGTCCACGAAAGTGTACC (((.(((....))).))) are -21.7 kcal/mol and 50 °C.
The corresponding values for GGTCCCCGAAAGGGCACC (((.(((....))).))) are -19.3 kcal/mol and 49 °C.
For GGTCCCGAAAGGGCAACC ((((((....)))..))), the folding enthalpy in series [1] is -12.4 kcal/mol. Moreover, the Tm in series [2] turned out to be 38.4 °C.
The corresponding values for GGTCCCGAAAGGGCCACC ((((((....)))..))) are -11.7 kcal/mol and 55 °C.
For GGTCCCGAAAGGGTACC ((((((....))).))), in that order: -23.4 kcal/mol and 55.5 °C.
The corresponding values for GGTCCCGGAAACGGGATC (.(((((....))))).) are -24.2 kcal/mol and 57.1 °C.
For the sequence GGTCCCTCGAAAGAGACC (((..(((....)))))), the folding enthalpy in series [1] was -17.1 kcal/mol. For the same sequence, in series [2], the Tm was determined as 34.8 °C.
For GGTCCGCGAAAGCGCACC (((.(((....))).))), in that order: -20.9 kcal/mol and 48.3 °C.
For GGTCCGGGAAACCGAACC (((.(((....))).))), in that order: -29.1 kcal/mol and 46.8 °C.
The corresponding values for GGTCCGGGAAACTGGGCC ((.((.(....).)).)) are -35.4 kcal/mol and 51.7 °C.
With GGTCCTGGAAACAGGACC (((((((....))))))), the folding enthalpy in series [1] is -30.9 kcal/mol. For the same sequence, the Tm in series [2] worked out at 69.3 °C.
On to GGTCCTGGAAACAGGGTC (..((((....))))..), for which, in series [1], the folding enthalpy is -16.1 kcal/mol. In series [2], the Tm was determined as 37.8 °C.
For GGTCGAGGAAACTTGACC ((((.((....)).)))), in that order: -32 kcal/mol and 51.9 °C.
Turning to GGTCGCCGAAAGGCACC (((.(((....)))))), the folding enthalpy in series [1] is -12.6 kcal/mol. Moreover, the Tm in series [2] was 55.3 °C.
Regarding GGTCGCGAAAGCGAGACC ((((((....)))..))), the folding enthalpy in series [1] is -13.5 kcal/mol. Moreover, the Tm in series [2] stood at 51.6 °C.
Turning to GGTCGCGAAAGCGCTACC ((((((....)))..))), the folding enthalpy in series [1] is -13 kcal/mol. Moreover, the Tm in series [2] was 36.7 °C.
For GGTCGCGAAAGCGTAACC ((((((....)))..))), in that order: -15 kcal/mol and 47.2 °C.
For GGTCGCGAAAGCGTCACC ((((((....)))..))), in that order: -13.3 kcal/mol and 40.1 °C.
The corresponding values for GGTCGCGAAAGCGTGACC ((((((....)))..))) are -18.2 kcal/mol and 53.1 °C.
Take GGTCGCGGAAACGCAACC (((.(((....))).))): in series [1], the folding enthalpy is -33.1 kcal/mol. Also, the Tm in series [2] amounted to 51.6 °C.
In the case of GGTCGCGGAAACGTGACC ((((.((....)).)))), the folding enthalpy in series [1] was -51.2 kcal/mol. In addition, the Tm in series [2] amounted to 63.5 °C.
The corresponding values for GGTCGGACGAAAGTCACC (((..(((....)))))) are -12.7 kcal/mol and 30.6 °C.
The corresponding values for GGTCGGGGAAACCCGGCC ((.((((....)))).)) are -42.7 kcal/mol and 66.2 °C.
The corresponding values for GGTCTCGAAAGAGCACC ((((((....))).))) are -22.8 kcal/mol and 46.5 °C.
Consider GGTCTCGAAAGAGCTACC ((((((....)))..))), for which, in series [1], the folding enthalpy was -13.9 kcal/mol. Further, the Tm in series [2] came to 36 °C.
For GGTCTCGGAAACAAGACC (((((.(....).))))), in that order: -31.8 kcal/mol and 41.9 °C.
For GGTCTGGGAAACTAGACC (((((.(....).))))), in that order: -41.5 kcal/mol and 50.6 °C.
In the case of GGTCTGGGAAACTAGGCC ((.((.(....).)).)), the folding enthalpy in series [1] is -33.4 kcal/mol. Also, the Tm in series [2] came out at 41.2 °C.
For GGTCTTCGAAAGAACACC (((.(((....))).))), in that order: -26.6 kcal/mol and 32.6 °C.
The corresponding values for GGTCTTCGAAAGAATACC (((.(((....))).))) are -32.9 kcal/mol and 39.1 °C.
The corresponding values for GGTCTTGAAAAAGACC ((((((....)))))) are -40.4 kcal/mol and 57.2 °C.
GGTCTTGGAAACAAAACC (((.(((....))).))): the folding enthalpy in series [1] was -14.5 kcal/mol. In addition, the Tm in series [2] is 29.6 °C.
The corresponding values for GGTCTTGGAAACAGGACC ((((.((....)).)))) are -36.3 kcal/mol and 49.2 °C.
For GGTCTTGGAAACGAGATC (.(((.(....).))).), in that order: -17.8 kcal/mol and 30.7 °C.
Take GGTGAACGAAAGTTTACC (((.(((....))).))): in series [1], the folding enthalpy was -45.2 kcal/mol. In addition, the Tm in series [2] worked out at 51.8 °C.
The corresponding values for GGTGAAGCGAAAGCTACC (((..(((....)))))) are -17.1 kcal/mol and 40.5 °C.
The corresponding values for GGTGAAGGAAACTTTACC (((.(((....))).))) are -31.6 kcal/mol and 39 °C.
With GGTGACCGAAAGGTAACC (((.(((....))).))), in series [1], the folding enthalpy was -41.1 kcal/mol. Moreover, the Tm in series [2] was 57.1 °C.
The corresponding values for GGTGACGAAAGTCCAACC ((((((....)))..))) are -18.2 kcal/mol and 37.7 °C.
As for GGTGACGAAAGTCGAACC ((((((....)))..))), the folding enthalpy in series [1] is -17.6 kcal/mol. In addition, in series [2], the Tm was determined as 41.9 °C.
Turning to GGTGACGAAAGTCTGACC ((((((....)))..))), the folding enthalpy in series [1] is -15.6 kcal/mol. For the same sequence, the Tm in series [2] was 39.7 °C.
For GGTGACGCGAAAGCGACC (((..(((....)))))), in that order: -12.1 kcal/mol and 40.4 °C.
For GGTGACGGAAACGTCATC (.(((((....))))).), in that order: -38.2 kcal/mol and 54.1 °C.
For GGTGAGCGAAAGCTGACC (((.(((....))).))), in that order: -37.8 kcal/mol and 55 °C.
As to GGTGAGGGAAACCCCACC ((((.((....)).)))), the folding enthalpy in series [1] is -39.2 kcal/mol. Moreover, in series [2], the Tm turned out to be 50.5 °C.
For the sequence GGTGATCGAAAGATACC (((.(((....)))))), the folding enthalpy in series [1] is -25.2 kcal/mol. The Tm in series [2] was found to be 37.5 °C.
For GGTGATGAAAATCACC ((((((....)))))), in that order: -32.1 kcal/mol and 62.5 °C.
The corresponding values for GGTGATGGAAACGTCATC (.(((.(....).))).) are -26.4 kcal/mol and 34.7 °C.
